# The source made the active and inactive calls. No cut-off for these calls is given here.
# Legend:
# [1] = molecular target: T1, Orexin/Hypocretin receptor type 1 (Homo sapiens, UniProt O43613); assay: Antagonist activity at human OX1R by radioligand displacement assay
# T1 sequence (O43613 whole entry): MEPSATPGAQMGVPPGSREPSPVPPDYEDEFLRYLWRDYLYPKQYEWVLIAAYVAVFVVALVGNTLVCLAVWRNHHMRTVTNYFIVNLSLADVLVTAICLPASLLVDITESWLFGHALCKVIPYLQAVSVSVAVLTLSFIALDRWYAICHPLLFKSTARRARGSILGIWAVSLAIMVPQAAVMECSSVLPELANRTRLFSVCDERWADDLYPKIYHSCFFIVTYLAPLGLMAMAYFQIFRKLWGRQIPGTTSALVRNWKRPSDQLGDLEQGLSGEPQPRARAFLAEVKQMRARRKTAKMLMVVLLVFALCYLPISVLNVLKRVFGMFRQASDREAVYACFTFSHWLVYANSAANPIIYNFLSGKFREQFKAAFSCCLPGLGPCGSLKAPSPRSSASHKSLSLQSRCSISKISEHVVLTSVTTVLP
# In short: (§1)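 Radioligand-displacement binding assay at the human orexin receptor; affinity expressed as Ki; data for racemates unless otherwise noted.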
# Orexin receptor type 2 [2] = molecular target: T2, Orexin receptor type 2 (Homo sapiens, UniProt O43614); assay: Antagonist activity at human OX2R by radioligand displacement assay; in short: as §1
# T2 sequence (O43614 whole entry): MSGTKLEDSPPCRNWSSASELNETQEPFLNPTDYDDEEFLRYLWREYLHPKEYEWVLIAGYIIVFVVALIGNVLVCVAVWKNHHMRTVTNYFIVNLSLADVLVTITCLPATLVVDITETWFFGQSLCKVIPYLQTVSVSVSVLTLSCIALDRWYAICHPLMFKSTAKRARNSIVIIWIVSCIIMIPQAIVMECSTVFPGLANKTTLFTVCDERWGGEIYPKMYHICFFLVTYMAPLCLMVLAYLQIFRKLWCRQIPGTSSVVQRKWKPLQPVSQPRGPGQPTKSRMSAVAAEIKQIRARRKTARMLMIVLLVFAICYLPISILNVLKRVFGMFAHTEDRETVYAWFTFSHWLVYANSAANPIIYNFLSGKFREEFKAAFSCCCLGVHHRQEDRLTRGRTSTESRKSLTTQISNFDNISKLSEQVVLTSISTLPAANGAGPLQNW
# Homo sapiens = species on record: Homo sapiens; assay: Selectivity ratio of Ki for human OX1R to Ki for human OX2R
# In short: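 Selectivity index for OX2R over OX1R, calculated from radioligand-displacement binding Ki values at the two human receptors.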
# [3] = molecular target: T1, Orexin/Hypocretin receptor type 1; assay: Antagonist activity at human OX1R by FLIPR assay
# In short: (§2)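 Functional FLIPR readout in CHO cells engineered to overexpress the human orexin receptor; antagonism expressed as IC50.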
# Orexin receptor type 2 [4] = molecular target: T2, Orexin receptor type 2; assay: Antagonist activity at human OX2R by FLIPR assay; in short: as §2
# [5] = Oral bioavailability in Sprague-Dawley rat at 10 mg/kg; assay type: ADME, organism-based; settings: in vivo
# In short: (§3)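 Sprague–Dawley rats were dosed intravenously at 2 mg/kg and orally at 10 mg/kg. Readouts were clearance (mL/min/kg), terminal half-life, plasma AUC (µM•h) and oral bioavailability (%).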
# [6] = Drug uptake in rat CSF at 30 mg/kg, po after 30 mins; assay type: ADME, organism-based; design: dose 30 mg/kg, route oral; settings: cerebrospinal fluid, read-out: Drug uptake
# In short: (§4)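 Rats received a single 30 mg/kg oral dose. Receptor occupancy, plasma level and CSF level were determined at t = 30 min.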
# [7] = Clearance in beagle dog at 0.125 mg/kg, iv; assay type: ADME, organism-based, Canis lupus familiaris; design: dose 0.125 mg/kg, route intravenous; settings: in vivo
# In short: (§5)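 Beagle dogs were dosed intravenously at 0.125 mg/kg and orally at 3 mg/kg. Readouts were clearance (mL/min/kg), terminal half-life, and oral AUC (µM•h), Cmax (µM), Tmax (h) and bioavailability (%).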
# Rattus norvegicus [8] = assay: Effect on sleep-wake cycle in rat assessed as change in active wake at 30 mg/kg, po after 30 mins relative to vehicle-treated control; assay type: functional, organism-based; design: dose 30 mg/kg
# In short: (§6)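 EEG-telemetry in rats, 30 mg/kg oral versus vehicle (20% vitamin E TPGS). Dosing was at 09:00 in the active phase (ZT 17:00, 7 h before lights on), recorded from 30 min pre-dose to 2 h post-dose. Active wake, light, delta and REM sleep were scored as means in 10-min bins. Balanced crossover over 3 consecutive days, N=6.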
# [9] = Tmax in Sprague-Dawley rat at 30 mg/kg, po; settings: in vivo
# [10] = AUC in Sprague-Dawley rat at 10 mg/kg, po; assay type: ADME, organism-based; design: dose 10 mg/kg, route oral; settings: plasma; in short: as §3
# [11] = Aqueous solubility of the compound at pH 2; assay type: physicochemical; settings: aqueous medium
# [12] = Half life in Sprague-Dawley rat at 2 mg/kg, iv; assay type: ADME, organism-based; design: dose 2 mg/kg, route intravenous; settings: in vivo; in short: as §3
# [13] = Fraction unbound in rat plasma; assay type: ADME, cell-free
# [14] = AUC in beagle dog at 3 mg/kg, po; assay type: ADME, organism-based, Canis lupus familiaris; design: dose 3 mg/kg, route oral; settings: plasma; in short: as §5
# [15] = Tmax in beagle dog at 3 mg/kg, po; assay type: ADME, organism-based, Canis lupus familiaris; design: dose 3 mg/kg, route oral; settings: in vivo; in short: as §5
# P-gp = assay: Binding affinity to human P-gp assessed as apparent passive permeability; assay type: ADME; settings: not told
# [16] = Plasma concentration in rat at 30 mg/kg, po after 30 mins; assay type: ADME, organism-based; design: dose 30 mg/kg, route oral; in short: as §4
# Rattus norvegicus [17] = assay: Effect on sleep-wake cycle in rat assessed as increase in REM sleep at 30 mg/kg, po after 30 mins relative to vehicle-treated control; assay type: functional, organism-based; design: dose 30 mg/kg; in short: as §6
# Rattus norvegicus [18] = assay: Ex vivo receptor occupancy of OX2R in rat at 30 mg/kg, po after 30 mins; assay type: functional; in short: as §4
# [19] = Fraction unbound in human plasma; assay type: ADME, cell-free
# [20] = AUC in Sprague-Dawley rat at 30 mg/kg, po; settings: plasma
# [21] = Plasma protein binding in human; assay type: ADME, cell-free; settings: read-out: PPB (converted)
# [22] = Aqueous solubility of the compound at pH 7; assay type: physicochemical; settings: aqueous medium
# [23] = Cmax in beagle dog at 3 mg/kg, po; assay type: ADME, organism-based, Canis lupus familiaris; design: dose 3 mg/kg, route oral; settings: in vivo; in short: as §5
# [24] = Oral bioavailability in beagle dog at 3 mg/kg; assay type: ADME, organism-based, Canis lupus familiaris; settings: in vivo; in short: as §5
# Rattus norvegicus [25] = assay: Effect on sleep-wake cycle in rat assessed as increase in delta sleep at 30 mg/kg, po after 30 mins relative to vehicle-treated control; assay type: functional, organism-based; design: dose 30 mg/kg; in short: as §6
# [26] = Oral bioavailability in Sprague-Dawley rat at 30 mg/kg; settings: in vivo
# [27] = Cmax in Sprague-Dawley rat at 30 mg/kg, po; settings: in vivo
# [28] = Plasma protein binding in rat; assay type: ADME, cell-free; settings: read-out: PPB (converted)
# [29] = Lipophilicity, log D of the compound by HPLC analysis; assay type: physicochemical
# [30] = Half life in beagle dog at 0.125 mg/kg, iv; assay type: ADME, organism-based, Canis lupus familiaris; design: dose 0.125 mg/kg, route intravenous; settings: in vivo; in short: as §5
# [31] = Clearance in Sprague-Dawley rat at 2 mg/kg, iv; assay type: ADME, organism-based; design: dose 2 mg/kg, route intravenous; settings: in vivo; in short: as §3
smiles,measurement,setting,value
CC1CCC(Oc2ccnc3c(Cl)cccc23)CN1C(=O)c1ccccc1-n1nccn1 (racemic),Ki,[1],510 nM
same,Ki,Orexin receptor type 2 [2],0.9 nM
same,Ratio Ki,Homo sapiens,567
Cc1ccc(-n2nccn2)c(C(=O)N2CCCC(Oc3cccc4ccccc34)C2)c1 (stereo unspecified),Ki,[1],9 nM
same,Ki,Orexin receptor type 2 [2],18 nM
same,Ratio Ki,Homo sapiens,0.5
C[C@@H]1CC[C@@H](Oc2ccnc3c(F)cccc23)CN1C(=O)c1ccccc1-c1ncccn1,Ki,[1],1200 nM
same,Ki,Orexin receptor type 2 [2],0.8 nM
same,Ratio Ki,Homo sapiens,1500
CC1CCC(Oc2c(Br)cnc3ccccc23)CN1C(=O)c1ccccc1-n1nccn1 (racemic),Ki,Orexin receptor type 2 [2],180 nM
C[C@@H]1CC[C@@H](Oc2nccc3ccccc23)CN1C(=O)c1ccccc1-n1nccn1 (relative stereo),Ki,Orexin receptor type 2 [2],0.3 nM
CC1CCC(Oc2cccc3ccncc23)CN1C(=O)c1ccccc1-n1nccn1 (racemic),Ki,[1],900 nM
same,Ki,Orexin receptor type 2 [2],9.3 nM
same,Ratio Ki,Homo sapiens,97
CC1CCC(Oc2cccc3cnccc23)CN1C(=O)c1ccccc1-n1nccn1 (racemic),Ki,[1],415 nM
same,Ki,Orexin receptor type 2 [2],7.5 nM
same,Ratio Ki,Homo sapiens,55
CC1CCC(Oc2ccnc3c(Br)cccc23)CN1C(=O)c1ccccc1-n1nccn1 (racemic),Ki,[1],1100 nM
same,Ki,Orexin receptor type 2 [2],2.6 nM
same,Ratio Ki,Homo sapiens,423
CC1CCC(Oc2ccnc3c(F)cccc23)CN1C(=O)c1ccccc1-n1nccn1 (racemic),Ki,[1],910 nM
same,Ki,Orexin receptor type 2 [2],1.3 nM
CC1CCC(Oc2ccnc3ccc(Br)cc23)CN1C(=O)c1ccccc1-n1nccn1 (racemic),Ki,[1],470 nM
same,Ki,Orexin receptor type 2 [2],5.2 nM
same,Ratio Ki,Homo sapiens,90
O=C(c1ccccc1-n1nccn1)N1CCC(F)(F)[C@@H](Oc2ccc3ccccc3n2)C1,Ki,[1],1.3 nM
same,Ki,Orexin receptor type 2 [2],521 nM
Cc1ccc(-n2nccn2)c(C(=O)N2C[C@H](Oc3cccc4ccccc34)CC[C@H]2C)c1 (relative stereo),Ki,[1],13 nM
same,Ki,Orexin receptor type 2 [2],1 nM
same,Ratio Ki,Homo sapiens,13
Cc1ccc(-c2ncccn2)c(C(=O)N2C[C@H](COc3ccc(F)cn3)CC[C@H]2C)c1 [FILOREXANT],Ki,[1],2.9 nM
same,IC50,[3],16 nM
same,IC50,Orexin receptor type 2 [4],17 nM
same,Ratio Ki,Homo sapiens,9
Cc1cc(OC2CCC(C)N(C(=O)c3ccccc3-n3nccn3)C2)c2ccccc2n1 (racemic),Ki,[1],3600 nM
same,Ki,Orexin receptor type 2 [2],28.9 nM
same,Ratio Ki,Homo sapiens,125
C[C@@H]1CC[C@@H](Oc2ccnc3c(F)cccc23)CN1C(=O)c1ccccc1-n1nccn1,bioavailability,[5],19%
same,concentration at 0.5 h,[6],0.339 µM
same,clearance,[7],6.2 mL/min/kg
same,Ki,[1],965 nM
same,Activity,Rattus norvegicus [8],Active
same,Ki,Orexin receptor type 2 [2],0.6 nM
same,Tmax,[9],30 min
same,AUC,[10],3.9 µM·h
same,solubility,[11],182 µM
same,half-life,[12],24 min
same,fraction unbound,[13],0.03
same,AUC,[14],16 µM·h
same,IC50,[3],3910 nM
same,Tmax,[15],22.8 min
same,Papp,P-gp,34 ×10⁻⁶ cm/s
same,concentration at 0.5 h,[16],9.5 µM
same,Activity,Rattus norvegicus [17],Active
same,IC50,Orexin receptor type 2 [4],18 nM
same,Occ,Rattus norvegicus [18],72%
same,fraction unbound,[19],0.03
same,AUC,[20],30.1 µM·h
same,fraction unbound,[21],0.029
same,solubility,[22],161 µM
same,Cmax,[23],5.65 µM
same,bioavailability,[24],60%
same,Activity,Rattus norvegicus [25],Active
same,bioavailability,[26],50%
same,Cmax,[27],15.7 µM
same,fraction unbound,[28],0.04
same,logD,[29],2.35
same,half-life,[30],42 min
same,clearance,[31],22.5 mL/min/kg
CC1CCC(Oc2cccc3cccnc23)CN1C(=O)c1ccccc1-n1nccn1 (racemic),Ki,[1],760 nM
same,Ki,Orexin receptor type 2 [2],9.8 nM
same,Ratio Ki,Homo sapiens,78
CC1CCC(Oc2ccnc3ccccc23)CN1C(=O)c1ccccc1-n1nccn1 (racemic),Ki,[1],2700 nM
same,Ki,Orexin receptor type 2 [2],6.8 nM
same,Ratio Ki,Homo sapiens,397
Cc1ccc(-n2nccn2)c(C(=O)N2CCCC(COc3ccc(F)c(C)c3)C2)c1 (stereo unspecified),Ki,[1],5.5 nM
same,Ki,Orexin receptor type 2 [2],8.9 nM
same,Ratio Ki,Homo sapiens,0.6
C[C@@H]1CC[C@@H](Oc2ccnc3c(F)cccc23)CN1C(=O)c1ccccc1-c1cccnc1,Ki,[1],19000 nM
same,Ki,Orexin receptor type 2 [2],63 nM
same,Ratio Ki,Homo sapiens,302
COc1cnc(O[C@@H]2CC[C@@H](C)N(C(=O)c3ccccc3-n3nccn3)C2)c2ccccc12,Ki,[1],0.41 nM
same,Ki,Orexin receptor type 2 [2],0.24 nM
C[C@@H]1CC[C@@H](Oc2ccnc3c(F)cccc23)CN1C(=O)c1ccccc1N(C)C,Ki,Orexin receptor type 2 [2],370 nM
CC1CCC(Oc2cc(C(F)(F)F)nc3ccccc23)CN1C(=O)c1ccccc1-n1nccn1 (racemic),Ki,Orexin receptor type 2 [2],149 nM
CC1CCC(Oc2cccc3ncccc23)CN1C(=O)c1ccccc1-n1nccn1 (racemic),Ki,[1],1030 nM
same,Ki,Orexin receptor type 2 [2],5.1 nM
same,Ratio Ki,Homo sapiens,202
Cc1ccc(-n2nccn2)c(C(=O)N2CCCC(Oc3ccc(F)c(C)c3)C2)c1 (stereo unspecified),Ki,[1],106 nM
same,Ki,Orexin receptor type 2 [2],55 nM
same,Ratio Ki,Homo sapiens,2
